Experimental data: ChEMBL document CHEMBL1154325, “Cytotoxic clerodane diterpenoids from Casearia obliqua” (J Nat Prod, 2009)
pIC50: −log10 of the molar value.

Key:
HCT-8 = test: Cytotoxic activity against human HCT8 cells after 69 hrs by MTT assay; type: functional, cell-based; conditions: HCT-8, 69 h
Method in brief: (§1)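 Cells were grown in RPMI 1640 with 10% FBS, 2 mM glutamine, penicillin and streptomycin at 37 °C under 5% CO2, then plated. After 24 h, compounds in DMSO were added at 0.39-25 µg/mL, with doxorubicin at 0.01-0.58 µg/mL as positive control. After 69 h, MTT at 0.5 mg/mL was added for 3 h. Formazan was dissolved in DMSO and read at 595 nm. IC50 came from nonlinear regression.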

HL-60 = test: Cytotoxic activity against human HL60 cells after 69 hrs by MTT assay; type: functional, cell-based; conditions: HL-60, 69 h; method in brief: as §1
SF-295 = test: Cytotoxic activity against human SF295 cells after 69 hrs by MTT assay; type: functional, cell-based; conditions: SF-295, 69 h; method in brief: as §1
[1] = system: MDA-MB-435 (Homo sapiens); test: Cytotoxic activity against human MDA-MB-435 cells after 69 hrs by MTT assay; conditions: MDA-MB-435, 69 h

| SMILES | pIC50 (HCT-8) | pIC50 (HL-60) | pIC50 (SF-295) | pIC50 [1] |
| --- | --- | --- | --- | --- |
| C=C/C(C)=C/C[C@]1(C)[C@H]2C[C@H](O)C=C3[C@H](OC(C)=O)O[C@@H](OC(C)=O)[C@@]32[C@H](OC(=O)/C=C/c2ccccc2)C[C@@H]1C | < 5.30 | < 5.30 | < 5.30 | < 5.30 |
| C=C/C(C)=C/C[C@]1(C)[C@H]2C[C@@H](OC(C)=O)C=C3[C@H](OC(C)=O)O[C@@H](OC(C)=O)[C@@]32[C@H](OC(=O)c2ccc(O)cc2)C[C@@H]1C [CASEOBLIQUIN A] | < 5.30 | < 5.30 | < 5.30 | < 5.30 |
| COc1cccc2c1C(=O)c1c(O)c3c(c(O)c1C2=O)C[C@@](O)(C(=O)CO)C[C@@H]3O[C@H]1C[C@H](N)[C@H](O)[C@H](C)O1 [DOXORUBICIN] | 5.82 | 7.15 | 6.12 | 6.92 |
